Compound activity from PubChem BioAssay.
Only some compounds are listed: those with a hit (about 1.9% of all), similar ones and a draw of the others.
Runt-CBFb FRET – inhibitors of RUNX1 Runt–CBFb binding, primary screen, biochemical, FRET, Cerulean-Runt, Venus-CBFb, uHTS. Runt-related transcription factor 1 (Homo sapiens) + Core-binding factor subunit beta …. Cerulean-Runt/Venus-CBFb FRET ratio 530/480, 1 h. inhibition, % at 20 µM. 0.46% of 220,000 active;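 active means inhibition over about 50% at 20 µM in the single-dose screen, limit read from the data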;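 further: 0% = DMSO wells and 100% = excess unlabeled CBFb competitor control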
Target sequence (Q01196 whole entry, looked up): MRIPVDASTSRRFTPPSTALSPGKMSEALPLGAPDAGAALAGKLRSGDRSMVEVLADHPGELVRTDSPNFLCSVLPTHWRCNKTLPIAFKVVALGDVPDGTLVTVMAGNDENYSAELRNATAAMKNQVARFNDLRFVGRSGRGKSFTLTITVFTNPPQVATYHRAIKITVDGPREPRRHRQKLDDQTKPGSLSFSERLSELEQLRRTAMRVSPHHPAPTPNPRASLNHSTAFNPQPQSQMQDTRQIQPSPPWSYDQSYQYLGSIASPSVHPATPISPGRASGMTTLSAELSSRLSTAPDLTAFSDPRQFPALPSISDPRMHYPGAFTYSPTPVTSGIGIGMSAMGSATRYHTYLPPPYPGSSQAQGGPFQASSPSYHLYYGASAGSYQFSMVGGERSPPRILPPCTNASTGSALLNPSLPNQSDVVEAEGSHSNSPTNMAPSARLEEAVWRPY
Target sequence (Q13951 whole entry, looked up): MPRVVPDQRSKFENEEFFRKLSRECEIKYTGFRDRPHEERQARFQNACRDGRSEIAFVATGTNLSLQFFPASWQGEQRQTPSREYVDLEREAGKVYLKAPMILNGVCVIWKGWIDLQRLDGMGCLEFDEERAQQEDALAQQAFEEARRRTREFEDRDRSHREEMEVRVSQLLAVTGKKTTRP
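Measured by: fluorescence energy transfer, 422 nm excitation, 530/480 nm emission; Assay system: Cerulean-Runt domain; Medium: Tris pH 7.5 buffer with BSA; Measure: loss of energy transfer signal; Controls: 5 µM unlabeled CBFb as full-inhibition high control; Incubation: protein complex preformed 1 h, compound exposure 1 h, room temperature, dark.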
Runt-SMMHC FRET – inhibitors of RUNX1 Runt–CBFb-SMMHC binding, primary screen, biochemical, FRET, Cerulean-Runt, Venus-CBFb-SMMHC, uHTS; Runt-related transcription factor 1 (Homo sapiens) + Core-binding factor subunit beta …; Cerulean-Runt/Venus-CBFb-SMMHC FRET ratio 530/480, 1 h; inhibition, % at 20 µM; 0.74% of 220,000 active;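 active means mean inhibition across duplicate retests at 20 µM reaching about 50%, limit read from the data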;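 further: 0% = DMSO wells and 100% = wells with excess untagged CBFb-SMMHC; inhibitors lower the FRET ratio by blocking Runt binding to CBFb-SMMHC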
TbHK1 inh – Trypanosoma brucei hexokinase 1 inhibitors, primary screen, biochemical, G6PDH-coupled NADH absorbance, MLSCN library. hexokinase 1 [Trypanosoma brucei]. inhibition, % at 10 µM. recombinant TbHK1, G6PDH-coupled NADH A340. 0.11% of 220,000 active;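 active means inhibition of 50% or more in the single-dose primary screen; inactive means inhibition below 50%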
Hck-Nef inh – inhibitors of Nef-activated human Hck kinase, primary screen, biochemical, Z-Lyte FRET, 384-well, Hck-YEEI. Tyrosine-protein kinase HCK (Homo sapiens), P08631. 0.68% of 220,000 active. inhibition, % at 20 µM. Recombinant Hck-YEEI plus Nef, Z-Lyte FRET kinase assay;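 active means Hck-Nef kinase inhibition above about 50%, limit read from the data; inactive means inhibition below that limit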;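 further: 0% = DMSO with Hck plus Nef and 100% = Hck alone without Nef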
RanGTP-Imp inh – inhibitors of RanGTP-importin-beta interaction, primary screen, biochemical, FRET, CFP-Ran, YFP-importin-beta, homogeneous | cell-free CFP-Ran/YFP-importin-beta FRET ratio | Ran GTPase (GTP-bound) - importin-beta complex | AID 2216, 2009 | 1.1% of 300,000 active | inhibition, % (no concentration beside the values);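 active means more than half of the replicate wells show a fall in the fluorescence ratio signal beyond about 16%, limit read from the data, passing the limit was not always enough; inconclusive means exactly half of the replicate wells pass the set limit; inactive means fewer than half of replicates pass the limit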;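 further: 0% = DMSO wells and 100% = Ran loaded with GDP instead of GTP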
Hck Nef conf – retest of Hck:Nef kinase inhibitor hits, confirmation, biochemical, Z-Lyte FRET, 384-well, p-Tyr peptide counterscreen; shares compounds with Hck-Nef inh; Recombinant Hck-YEEI:Nef, Z-Lyte FRET kinase assay; calls only at 10 µM; 28% of 1,300 active;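 active means average inhibition of at least 50%, with Z-scores no higher than 3 in both the phospho-tyrosine peptide and fluorescence counterscreens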
* hit, by the source's call; i = inactive; ? = inconclusive; / = no result shown; + = active, no number.

SMILES | Runt-CBFb FRET | Runt-SMMHC FRET | TbHK1 inh | Hck-Nef inh | RanGTP-Imp inh | others
O=C1C2C(c3ccccc3)C=CC(c3ccccc3)C2C(=O)N1c1ccccn1 (centres undefined) | -3.9 | -4.9 | 0.9 | 1.7 | -2.6
O=C(COc1ccc(S(=O)(=O)Nc2ccccc2)cc1)NCc1ccncc1 | 3.3 | 0.9 | -3.8 | 8.9 | -0.3
CCN(CC)c1ccc(/C=N/n2nnnc2N)c(O)c1 | 9.4 | 18.6 | -19.1 | 57.4* | 7.4 | Hck Nef conf=i
COc1ccc(C)cc1NC(=O)Nc1cnccn1 | 0.5 | 4.1 | 1.3 | 101.9* | -0.1 | Hck Nef conf=+
CCSc1nnc(NC(=O)c2ccco2)s1 | 0.7 | 2.0 | -31.5 | 101.5* | 2.0 | Hck Nef conf=i
Cc1nnc(SCc2cc(=O)oc3ccc4ccccc4c23)n1Cc1ccccc1 | 15.8 | 21.5 | -6.1 | -3.1 | 12.9
Clc1cccc(Cl)c1CNc1ccc(N2CCCC2)cc1 | -1.2 | -4.2 | 14.0 | 70.6* | -0.9 | Hck Nef conf=i
NC(=O)CC(NC(=O)Cc1cccc2ccccc12)c1ccc(NCC2CC2)c([N+](=O)[O-])c1 (centres undefined) | -2.9 | -4.2 | 7.8 | 18.2 | 2.7
COc1cccc(NC(=O)n2ncc3c(C)cccc32)c1 | / | / | / | / | -1.1
CCN(CC1CCCN(CCc2cccc(OC)c2)C1)C(=O)c1ccoc1 (centres undefined) | / | / | / | / | -0.9
O=C(NCc1ccccc1F)C1CCCN(S(=O)(=O)N2CCOCC2)C1 (centres undefined) | / | / | / | / | 3.9
COC(=O)C1=CN(c2cc(C)cc(C)c2)C=C(C(=O)OC)C1c1ccc(OC)c(O)c1 | / | / | / | / | -2.0
CCOc1ccc2nc(SCC(=O)Nc3cc4c(cc3C(C)=O)OCO4)[nH]c2c1 | -1.6 | -4.0 | -7.5 | -1.1 | 1.9
CC(C)NC(=O)c1cc2cc([N+](=O)[O-])ccc2s1 | -3.4 | 0.7 | -4.5 | 3.2 | 0.6
O=C(CCc1ccccc1)c1c(O)cc(O)cc1O | 2.2 | 2.8 | -36.6 | 68.5* | -1.4 | Hck Nef conf=i
NC(=O)CC(NC(=O)Cc1cccc2ccccc12)c1ccc(NCCOc2ccccc2)c([N+](=O)[O-])c1 (centres undefined) | -2.9 | -8.8 | 21.0 | 53.1* | -1.1 | Hck Nef conf=i
COc1ccc(C(C)=O)cc1CSc1nc2ccccc2c(=O)n1-c1ccccc1C | -1.6 | 1.7 | -7.8 | 4.2 | -3.2
CC(=O)Nc1nc(C)c(-c2csc(Nc3cccc([N+](=O)[O-])c3)n2)s1 | 0.3 | 8.5 | -12.7 | 50.9* | ? | Hck Nef conf=i
COC(=O)c1sc(-c2ccc(C(C)(C)C)cc2)cc1NC(=O)c1ccccc1C(=O)O | -12.1 | -10.6 | -7.6 | 81.7* | 0.3 | Hck Nef conf=+
COC(OC)c1ccnc(-c2ccc(OC(=O)c3ccccc3)cc2)n1 | -2.8 | -2.6 | 2.2 | 57.9* | ? | Hck Nef conf=i
CCOC(=O)c1cc2c(=O)n3ccccc3nc2n(CCCOC)c1=NC(=O)C(C)(C)C | 55.9* | -20.7 | -10.4 | 159.0* | 0.1
COc1ccc(CC(NC(C)=O)C(=O)NC2CCN(c3ncccc3[N+](=O)[O-])CC2)cc1 (centres undefined) | 0.7 | -4.5 | -7.5 | 20.6 | 4.4
CCCCN(CC)Cc1c(O)ccc2c3c(c(=O)oc12)CCC3 | 36.8 | 73.2* | -29.9 | + | -3.0
Clc1ccc2c(NCc3cccs3)ncnc2c1 | / | / | / | / | 2.2
Cc1ccc2nc(C)cc(N3CCOCC3)c2c1 | 1.8 | -2.9 | -11.5 | 1.2 | 3.2
SMILES | Runt-CBFb FRET | Runt-SMMHC FRET | TbHK1 inh | Hck-Nef inh | RanGTP-Imp inh | others
COc1ccc(OC)c(/C=N/NC(=O)CC(=O)NCc2ccccc2)c1 | -1.5 | -0.5 | -14.0 | 56.5* | 0.3 | Hck Nef conf=i
COc1ccccc1NC(=S)NC(=O)c1ccc(Cn2cc(Br)cn2)cc1 | 1.6 | 0.9 | -12.1 | 3.7 | 2.6
c1ccc(CNc2ncnc3nc[nH]c23)cc1 | -0.4 | -2.1 | -16.6 | 1.0 | -5.3
COc1ccc(NC(=S)N2CCC(NC(=O)c3ccc(F)cc3)CC2)cc1 | / | / | / | / | -7.2
COCCn1c(C)cc2c(c1=O)C(c1ccccc1F)C(C#N)=C(N)O2 (centres undefined) | 6.0 | 32.8 | -0.8 | -0.1 | 63.0*
CNS(=O)(=O)c1cc(NC(=O)c2cnc(SC)n2-c2ccccc2)ccc1C | / | / | / | / | 2.8
CCOC(=O)Nc1c2ccccc2nc2ccccc12 | 64.8* | 82.1* | -14.5 | 38.7 | 131.2*
Oc1ccc(Br)cc1-c1ccn[nH]1 | -0.2 | -0.1 | -2.8 | 7.3 | 0.5
O=C(Oc1ccc2ccc(=O)oc2c1)C1CCCCC1 | 30.1 | 48.2 | 33.9 | 66.9* | 3.8 | Hck Nef conf=i
CCOc1cc(N2CCOCC2)c(OCC)cc1NC(=O)CN1CCCC1 | 1.8 | -0.8 | -5.3 | 2.7 | 3.5
CCc1ccc(Nc2ncnc3nc[nH]c23)cc1 | 0.1 | 1.8 | -14.7 | 63.2* | -3.5 | Hck Nef conf=+
NC(=O)CC(NC(=O)Cc1ccc(Br)cc1)c1ccc(NCCc2ccc(F)cc2)c([N+](=O)[O-])c1 (centres undefined) | -5.8 | -13.6 | 17.7 | 50.5* | -1.4 | Hck Nef conf=i
CC1=NOC(=O)/C1=C\c1ccc(-c2ccccc2Br)o1 | / | 62.2 | 10.9 | 51.7* | 0.4 | Hck Nef conf=i
Cc1cc(C)n(CC(=O)N/N=C/c2ccccn2)n1 | 1.6 | -1.3 | 2.1 | 0.2 | 3.3
CCOC(=O)c1c(NC(=O)Nc2ccc(Cl)cc2)sc(C)c1C | 1.9 | 0.2 | -7.1 | 3.9 | 2.1
CCCc1cc(C(=O)O)c2ccccc2n1 | 0.2 | -7.1 | -9.9 | 0.9 | 3.4
O=C(NCc1cccnc1)Nc1ccccc1C(F)(F)F | / | / | / | / | 6.2
Nc1cc(=O)[nH]c(=O)n1CCc1ccccc1 | / | / | / | / | 5.8
Cc1cccc2cc(C#N)c(NCCCNS(=O)(=O)c3ccc(Cl)cc3)nc12 | 31.3 | 74.3* | 14.2 | 29.7 | 47.2*
O=C(N/N=C/c1ccc(O)cc1)Nc1cccc2nsnc12 | -10.8 | 2.8 | 3.0 | 52.6* | 4.6 | Hck Nef conf=i
CC(C)(C)OC(=O)N1CCC(C(=O)N2CCCCCC2)CC1 | 0.5 | -3.5 | 3.2 | -9.1 | -2.4
Cc1ccc(NC(=O)CN(C)Cc2nc3c(Br)cc(Br)cc3c(=O)[nH]2)cc1 | -6.5 | -5.3 | 7.6 | 73.9* | -3.7 | Hck Nef conf=+
COc1ccc(OCc2cc(C(=O)NCc3nc(C)cs3)no2)c(Cl)c1 | / | / | / | / | 0.9
O=C(O)C(=O)/C(=C\c1ccsc1)c1ccc2ccccc2n1 | / | / | / | / | 19.9*
